*1 amine or outer side, *2 acyl side, *3 side chain or, on linkers, in order; H or OH if unused. Where a SMILES comes first, the peptide text is derived from it. Bridges are numbered along the chain shown (N, C = ends). [ ]: non-standard residue; d: D form. X1 = O=C([C@H](O)CS[*:2])[*:1]; ΔPro = O=C(O)[C@@H]1C=CCN1
Tests used:
Rattus norvegicus [1] = organism: Rattus norvegicus; assay: Activity at uterotonic receptor in rat uterus assessed as uterotonic activity; type: tissue-based
Procedure, shortened: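 Isolated female rat uterine horn in the bathing fluid used for the oxytocic assay. Isometric contractions were recorded at a baseline tension of 1 g. Cumulative dose-response curves (van Rossum) were built by raising doses geometrically until a maximal response, alternating oxytocin and analogue on the same horn with return to baseline between runs. pD2 is the negative log of the concentration giving 50% of maximum.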

Gallus gallus = organism: Gallus gallus; assay: Vasodepressor activity in fowl; type: functional
Rattus norvegicus [2] = organism: Rattus norvegicus; assay: Antidiuretic activity in rat; type: functional, Urine
Rattus norvegicus [3] = organism: Rattus norvegicus; assay: Pressor activity in rat; type: functional
Rattus norvegicus [4] = organism: Rattus norvegicus; assay: Ratio of oxytocin to compound for antidiuretic activity in rat; type: functional, Urine

Compound	Activity (Rattus norvegicus [1]) [U/mg]	Activity (Gallus gallus) [U/mg]	Activity (Rattus norvegicus [2]) [U/mg]	Activity (Rattus norvegicus [3]) [U/mg]	Ratio (Rattus norvegicus [4])
CC[C@H](C)[C@@H]1NC(=O)[C@H](Cc2ccc(O)cc2)NC(=O)[C@H](O)CSSC[C@@H](C(=O)N2CCC[C@H]2C(=O)N[C@@H](CC(C)C)C(=O)NCC(N)=O)NC(=O)[C@H](CC(N)=O)NC(=O)[C@H](CCC(N)=O)NC1=O (YIQNCPLG-NH2; linker N-5 via X1)	1280	1778	16.6	14.7	–
CC[C@H](C)[C@@H]1NC(=O)[C@H](Cc2ccc(O)cc2)NC(=O)[C@@H](N)CSSC[C@@H](C(=O)N2CC=C[C@H]2C(=O)N[C@@H](CC(C)C)C(=O)NCC(N)=O)NC(=O)[C@H](CC(N)=O)NC(=O)[C@H](CCC(N)=O)NC1=O	1070	548	5.9	–	2
CC[C@H](C)[C@@H]1NC(=O)[C@H](Cc2ccc(O)cc2)NC(=O)[C@H](O)CSSC[C@@H](C(=O)N2CC=C[C@H]2C(=O)N[C@@H](CC(C)C)C(=O)NCC(N)=O)NC(=O)[C@H](CC(N)=O)NC(=O)[C@H](CCC(N)=O)NC1=O (YIQNC[ΔPro]LG-NH2; linker N-5 via X1)	880	1295	76.7	–	–
CC[C@H](C)[C@@H]1NC(=O)[C@H](Cc2ccc(O)cc2)NC(=O)CCSSC[C@@H](C(=O)N2CCC[C@H]2C(=O)N[C@@H](CC(C)C)C(=O)NCC(N)=O)NC(=O)[C@H](CC(N)=O)NC(=O)[C@H](CCC(N)=O)NC1=O [DEMOXYTOCIN]	–	975	19	1.44	–
CC[C@H](C)[C@@H]1NC(=O)[C@H](Cc2ccc(O)cc2)NC(=O)CCSSC[C@@H](C(=O)N2CC=C[C@H]2C(=O)N[C@@H](CC(C)C)C(=O)NCC(N)=O)NC(=O)[C@H](CC(N)=O)NC(=O)[C@H](CCC(N)=O)NC1=O	1070	1008	23.3	–	–

Now from value to compound, other results behind:

Activity (Rattus norvegicus [1]) [U/mg]	Compound	Activity (Gallus gallus) [U/mg]	Activity (Rattus norvegicus [2]) [U/mg]	Activity (Rattus norvegicus [3]) [U/mg]	Ratio (Rattus norvegicus [4])
546	CC[C@H](C)[C@@H]1NC(=O)[C@H](Cc2ccc(O)cc2)NC(=O)[C@@H](N)CSSC[C@@H](C(=O)N2CCC[C@H]2C(=O)N[C@@H](CC(C)C)C(=O)NCC(N)=O)NC(=O)[C@H](CC(N)=O)NC(=O)[C@H](CCC(N)=O)NC1=O [OXYTOCIN]	507	2.7	3.1	–
803	CC[C@H](C)[C@@H]1NC(=O)[C@H](Cc2ccc(O)cc2)NC(=O)CCSSC[C@H](C(=O)N2CCC[C@H]2C(=O)N[C@@H](CC(C)C)C(=O)NCC(N)=O)NC(=O)[C@H](CC(N)=O)NC(=O)[C@H](CCC(N)=O)NC1=O	–	–	–	–
